Compound activity as filed in PubChem.
MrgX1 antagonist – human MrgX1 receptor antagonism, primary screen; B-score at 10 µM; MRGX1-HEK293 calcium flux, Fluo-4, BAM8-22 antagonism; hits give low values; 310,000 tested, 1.3% active;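 active = calcium-response B-score plate-corrected more than 3 library SD below zero, starting fluorescence within 5 deviations, no agonist response on first addition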;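 note: peak minus trough fluorescence over baseline after final BAM8-22 challenge near maximal dose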
Target sequence (Q96LB2 whole entry, looked up): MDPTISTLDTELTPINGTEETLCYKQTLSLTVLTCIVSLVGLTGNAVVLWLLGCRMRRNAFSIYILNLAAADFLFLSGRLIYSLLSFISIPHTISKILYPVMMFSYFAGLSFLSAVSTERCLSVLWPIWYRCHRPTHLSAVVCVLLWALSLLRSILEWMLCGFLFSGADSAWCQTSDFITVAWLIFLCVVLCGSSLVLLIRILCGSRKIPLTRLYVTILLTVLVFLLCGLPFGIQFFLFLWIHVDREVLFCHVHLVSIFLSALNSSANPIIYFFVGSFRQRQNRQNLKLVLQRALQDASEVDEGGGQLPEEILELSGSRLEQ
MrgX1 ag – agonists of human MrgX1 receptor | MrgX1-HEK293 cells, Fluo-4 calcium fluorescence, agonist mode; hits give high values | B-score at 10 µM | 310,000 tested, 0.44% active | AID 588627;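 active = calcium response B-score plate-corrected fluorescence ratio at least 3 library SD, with starting fluorescence B-score inside 5 SD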
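Assay system: MrgX1-expressing HEK293 cells / Amount: fifteen thousand cells per well / Doses: test compound in the initial addition of three / Timing: cells plated overnight, dye loaded 0.5 h 37 °C, 0.5 h room temperature / Technique: kinetic calcium dye fluorescence, Fluo-4 NW / Control set: positive and negative controls per plate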
RGS4 act – potentiators or activators of RGS4. 310,000 tested, 0.92% active. HEK293 M3R/inducible RGS4, carbachol calcium flux Fluo4; hits give low values. B-score at 10 µM. AID 463111;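 active = B-score of the integrated calcium signal more than 4 SD below the library mean, with starting fluorescence not abnormally high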;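 note: negative B-score means reduced calcium response which marks RGS4 activation or potentiation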
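System – HEK293 FlpIn-TREx cells, stable M3R, doxycycline-inducible RGS4 · Reagent – ECmax carbachol challenge · Times – compound preincubation 20 min at room temperature before agonist · Technique – Fluo4 fluorescence kinetic imaging of calcium · Measure – B score of integrated Fluo4 ratio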
MrgX1 PAM – human MrgX1 positive allosteric modulation, primary screen; B-score at 10 µM; MrgX1-HEK293, Fluo-4 calcium flux, FDSS; hits give high values; AID 588675; 310,000 tested, 0.63% active;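 active = plate-corrected calcium response at least 3 library SD above typical, normal starting fluorescence, not activating the receptor alone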;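 note: compound read alongside a low EC10 to EC30 dose of BAM8-22 agonist; peak minus trough fluorescence over baseline measured at the second addition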
RGS4 block – inhibitors of human RGS4 | HEK293 M3R/RGS4 inducible, Fluo-4 calcium flux; hits give high values; triggered by carbachol at its EC20 | 310,000 tested, 0.45% active | P49798 | B-score at 10 µM | AID 463165;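 active = B-score, a plate-corrected calcium signal, over three deviations above library mean, with baseline fluorescence within five deviations of library mean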;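 note: RGS4 expression induced by doxycycline in cells with stable M3 receptor; B-score is computed from the integrated fluorescence ratio over baseline after carbachol; higher B-score means a larger calcium signal and so more RGS4 inhibition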
Target sequence (P49798 whole entry, looked up): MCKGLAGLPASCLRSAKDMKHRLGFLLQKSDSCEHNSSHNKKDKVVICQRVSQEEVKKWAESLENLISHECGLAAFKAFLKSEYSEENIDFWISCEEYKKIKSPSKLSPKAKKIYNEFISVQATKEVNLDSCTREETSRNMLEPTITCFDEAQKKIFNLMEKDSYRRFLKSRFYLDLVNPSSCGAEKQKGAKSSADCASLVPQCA
MrgX1 ant reconf – reconfirmed antagonist of human MrgX1 receptor signaling. shares compounds with MrgX1 antagonist. MrgX1-HEK293, BAM8-22 calcium flux, Fluo-4; hits give low values. remaining BAM8-22 calcium response % of control (hits give low values), % at 10 µM. 2,300 tested, 19% active. AID 602420;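 active = remaining agonist calcium response no higher than 100% minus 3 SD of agonist-only control wells, with starting fluorescence near control levels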;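 note: agonist BAM8-22 given at a near maximal EC90 to ECmax level; peak minus minimum fluorescence divided by baseline after agonist addition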
HEK293 Ca flux – counter-screen for MrgX1 antagonists: effect in parental HEK293 cells; shares compounds with MrgX1 antagonist; Fluo-4 calcium fluorescence, FDSS; fluorescence ratio F(max-min)/F0 at 10 µM; 4,000 tested, 2% active; AID 624111;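 active = duplicate-averaged calcium fluorescence ratio at least three times the standard deviation of buffer wells, a nonspecific response in parental cells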
HEK293 Ca counter – activity in parental HEK293 cells without MrgX1. shares compounds with MrgX1 antagonist. parental HEK293 calcium flux, Fluo-4 fluorescence ratio; hits give high values. fluorescence ratio F(max-min)/F0 at 10 µM. 4,000 tested, 0.4% active. AID 624114;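 active = calcium fluorescence ratio, averaged over duplicates, at least 3 SD of the buffer-well ratio, meaning a nonspecific response in receptor-free cells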;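 note: untransfected parental HEK293 lacking MrgX1 used as counterscreen for MrgX1 allosteric activators; fluorescence change taken during the second addition on a kinetic imager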
HEK293 Ca cntr2 – counter-screen for MrgX1 activators: effect in parental HEK293 cells; shares compounds with MrgX1 antagonist; Fluo-4 calcium fluorescence (FDSS); hits give high values; fluorescence ratio F(max-min)/F0 at 10 µM; 4,000 tested, 8.7% active;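 active = calcium fluorescence ratio at least three times the spread of buffer wells, meaning a non-specific response in parental cells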
Of the large screens only hits and unclear results are named; the others gave an inactive call (follow-up assays come after a bar, where shown). A selection: hits, their analogues and other compounds. The true share with any hit is near 3.5%.

Cn1cc(CNC(=O)C2CCC(=O)N(Cc3ccccc3F)C2)cn1 (stereo not given)	MrgX1 antagonist -4.7 | MrgX1 ant reconf inactive | HEK293 Ca flux inactive | HEK293 Ca counter inactive | HEK293 Ca cntr2 inactive
CCCOc1ccc(C(=O)N(Cc2cccs2)C2CCS(=O)(=O)C2)cc1 (stereo not given)	none
O=C(Nc1cn(-c2ccccc2)nc1-c1ccc(F)cc1)c1ccccc1	MrgX1 antagonist -5.28 | MrgX1 ant reconf 81.3% | HEK293 Ca flux inactive | HEK293 Ca counter inactive | HEK293 Ca cntr2 inactive
Cc1cc(C)c(NC(=O)CS(=O)CC(=O)NC2CCCc3ccccc32)c(C)c1 (stereo not given)	none
CC(C)Cc1ccc(C(C)C(=O)Nc2ccc(O)cc2)cc1 (stereo not given)	MrgX1 antagonist -8.2 | MrgX1 ant reconf inactive | HEK293 Ca flux inactive | HEK293 Ca counter inactive | HEK293 Ca cntr2 66.3
COC(=O)c1ccc(-c2csc(NC(=O)C3=COCCO3)n2)cc1	none
COC(=O)CNC(=O)CNC(=O)Nc1ccccc1	MrgX1 antagonist -8.1 | MrgX1 ant reconf 83% | HEK293 Ca flux inactive | HEK293 Ca counter inactive | HEK293 Ca cntr2 inactive
Cc1ccc(-c2cc(-c3ccccc3)nc(N/N=C/c3cccnc3)n2)cc1	none
CCOC(=O)c1sc2cc([N+](=O)[O-])cc(SCC(C)C)c2c1N	MrgX1 antagonist -10 | MrgX1 ant reconf inactive | HEK293 Ca flux 0.6 | HEK293 Ca counter inactive | HEK293 Ca cntr2 inactive
CCOC(=O)c1cnc(SC)nc1Oc1cccc(NS(=O)(=O)c2ccc(Cl)cc2)c1	MrgX1 antagonist -8.7 | MrgX1 ant reconf 73% | HEK293 Ca flux inactive | HEK293 Ca counter inactive | HEK293 Ca cntr2 inactive
CCn1c(SCC(=O)Nc2cc(Cl)ccc2OC)nnc1C1CC1	none
Cn1ccs/c1=N\S(=O)(=O)c1ccc(F)cc1	MrgX1 antagonist -5.01 | MrgX1 ant reconf inactive | HEK293 Ca flux inactive | HEK293 Ca counter inactive | HEK293 Ca cntr2 inactive
COc1ccc(CCN2CCCn3c2nc2c3c(=O)n(CC(C)C)c(=O)n2C)cc1OC	MrgX1 antagonist -6.1 | MrgX1 ant reconf 68% | HEK293 Ca flux inactive | HEK293 Ca counter inactive | HEK293 Ca cntr2 inactive
COc1cc2c(cc1OC)-c1cc(NC3CCCC3)nc(=O)n1CC2	none
OCCC#Cc1c(-c2ccsc2)sc2ccccc12	none
CCCn1c(=O)c2c(nc3n2CCCN3CCc2ccc(OC)c(OC)c2)n(C)c1=O	MrgX1 antagonist -4.8 | MrgX1 ant reconf inactive | HEK293 Ca flux inactive | HEK293 Ca counter inactive | HEK293 Ca cntr2 inactive
COC(=O)c1ccc2[nH]c3c(c2c1)CC(C)CC3 (stereo not given)	none
Cc1ccc(C(=O)NC(=S)Nc2ccc(N3CCOCC3)cc2)c(C)c1	MrgX1 antagonist -5.4 | MrgX1 ant reconf inactive | HEK293 Ca flux inactive | HEK293 Ca counter inactive | HEK293 Ca cntr2 inactive
CCN(CC)C(=O)NC1CC(=O)N(c2ccc(OC)cc2)C1 (stereo not given)	none
O=C(Nc1ccncc1)c1cc(-c2cccc(Br)c2)nc2ccccc12	none
C=CCNC(=S)NNC(=O)c1ccccc1	none
C[n+]1ccc(C(=O)Nc2ccccc2Cl)cc1	none
COc1ccc(/C=C/c2ccc3cccc(O)c3n2)c(OC)c1OC	none
O=c1cc(CSc2nc3ccccc3c(=O)[nH]2)c2ccc(O)cc2o1	none (no result: MrgX1 antagonist, MrgX1 ag, MrgX1 PAM)
COc1ccc2c(COC(=O)CCS(=O)(=O)c3ccccc3)cc(=O)oc2c1	none
O=C(c1cc(-c2ccccn2)nc2ccc(Br)cc12)N1CCN(S(=O)(=O)c2ccccc2)CC1	MrgX1 antagonist -6.7 | MrgX1 ant reconf inactive | HEK293 Ca flux inactive | HEK293 Ca counter inactive | HEK293 Ca cntr2 inactive
COC(=O)c1cc(-c2ccc(C)o2)nc2ccccc12	none
Cc1ccc(S(=O)(=O)NC2c3cccc4cccc(c34)C2Sc2n[nH]c(N)n2)cc1 (stereo not given)	none
COc1cc(/C=C2\SC(=Nc3ccccc3)N(Cc3ccco3)C2=O)ccc1OC(C)C(=O)O (stereo not given)	none
Cc1ccccc1C(=O)N=c1c(C#N)cc2c(=O)n3cccc(C)c3nc2n1Cc1ccco1	none
O=[N+]([O-])c1cc(C(F)(F)F)ccc1NCCCCNS(=O)(=O)c1ccc(Cl)cc1	none
CC(C)CCNC(=S)Nc1ccc([N+](=O)[O-])cc1	none
Cc1cccc(NC(=O)N2C3CCCC2CC(NC(=O)C(C)(C)C)C3)c1 (stereo not given)	none
CCc1nc(CN(C)C(=O)C2CCC(=O)N(CCc3cccc(F)c3)C2)no1 (stereo not given)	none
C=CCNC(=S)NNC(=O)c1ccc(OCCC)cc1	none
COc1ccc(-c2csc(NC(C)c3nc4cc(Cl)c(N5CCCCC5)cc4n3CCCO)n2)cc1 (stereo not given)	none
CS(=O)(=O)N(CC(=O)NCCSc1ccccn1)c1cccc2ccccc12	none
O=C(CCC1CCCN(C(=O)CCC(F)(F)F)C1)NCc1ccc(F)c(F)c1 (stereo not given)	MrgX1 antagonist -4.78 | MrgX1 ant reconf inactive | HEK293 Ca flux inactive | HEK293 Ca counter inactive | HEK293 Ca cntr2 inactive
CSc1nc2c(c(-c3ccccc3)c1C#N)CCC2	MrgX1 antagonist -6.5 | MrgX1 ant reconf inactive | HEK293 Ca flux inactive | HEK293 Ca counter inactive | HEK293 Ca cntr2 inactive
Cc1ccc(NC(=O)Nc2ccc(F)cc2)cc1Cl	MrgX1 antagonist -6.07 | MrgX1 ant reconf 71.2% | HEK293 Ca flux inactive | HEK293 Ca counter inactive | HEK293 Ca cntr2 inactive
CCN(C(=O)c1c(-c2ccccc2)noc1C)c1ccccc1	MrgX1 antagonist -4.6 | MrgX1 ant reconf inactive | HEK293 Ca flux inactive | HEK293 Ca counter inactive | HEK293 Ca cntr2 inactive
CCOc1ccc(N(CC(=O)NC2CCCCC2)C(=O)CCC(=O)Nc2ccccn2)cc1	none
COc1cccc(OCCCOc2ccccc2C(C)C)c1	MrgX1 antagonist -6.9 | MrgX1 ant reconf inactive | HEK293 Ca flux inactive | HEK293 Ca counter inactive | HEK293 Ca cntr2 inactive
O=C(Cc1ccccc1)NCC(=O)N1CCN(c2ccccc2F)CC1	none
CCc1ccc(N(CC)C(=O)Cc2c(C(=O)O)n(C)c3ccccc23)cc1	MrgX1 antagonist -6.6 | MrgX1 ant reconf inactive | HEK293 Ca flux inactive | HEK293 Ca counter inactive | HEK293 Ca cntr2 inactive
CCS(=O)(=O)N1CCC(C(=O)Nc2ccccc2OC)CC1	none
